Measurements from ChEMBL document CHEMBL4689842, “EUbOPEN Chemogenomics Library wave 1” (2021).

Test system: U2OS
Experiment: Multiplex assay against U2OS
Assay type: toxicity, cell-based
Conditions: human
Outline: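 Tubulin, mitochondrial-mass and membrane-permeability phenotypes are per cents of healthy-nucleus cells. Cells were gated by CellPathfinder machine learning into Hoechst high-intensity objects or normal cells, normal cells into healthy, pyknosed or fragmented nuclei, and pyknosed cells into mitotic or apoptotic. Before that, live cells stained at seeding with Hoechst33342, BioTracker Green Microtubule Cytoskeleton Dye, MitoTracker Red and Annexin V Alexa Fluor 680 were imaged on a CQ1 microscope at 37°C and 5% CO2 after compound addition.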

[1] = 12 h, 1 µM, compound concentration 1 uM, replicate 1
[2] = 12 h, 1 µM, compound concentration 1 uM, replicate 2
[3] = 12 h, 10 µM, compound concentration 10 uM, replicate 1
[4] = 12 h, 10 µM, compound concentration 10 uM, replicate 2
[5] = 24 h, 1 µM, compound concentration 1 uM, replicate 1
[6] = 24 h, 1 µM, compound concentration 1 uM, replicate 2
[7] = 24 h, 10 µM, compound concentration 10 uM, replicate 1
[8] = 24 h, 10 µM, compound concentration 10 uM, replicate 2
[9] = 48 h, 1 µM, compound concentration 1 uM, replicate 1
[10] = 48 h, 1 µM, compound concentration 1 uM, replicate 2
[11] = 48 h, 10 µM, compound concentration 10 uM, replicate 1
[12] = 48 h, 10 µM, compound concentration 10 uM, replicate 2

## CN1CCC(=C2c3ccccc3CC(=O)c3sccc32)CC1.O=C(O)/C=C/C(=O)O [KETOTIFEN FUMARATE]
[1]
  Population Apoptotic (%): 63%
  Population Fragmented Nuclei (%): 10%
  Population Healthy Nuclei (%): 75%
  Population Hoechst High Intensity Objects (%): 5%
  Population Membrane Permeable-Phenotype (%): 15%
  Population Mitochondria Different-Phenotype (%): 19%
  Population Mitotic Cells (%): 36%
  Population Normal (%): 94%
  Population Pyknosed Nuclei (%): 13%
  Population Tubulin-Different-Phenotype (%): 19%
  Total Cell Count: 178
[2]
  Population Apoptotic (%): 75%
  Population Fragmented Nuclei (%): 6%
  Population Healthy Nuclei (%): 87%
  Population Membrane Permeable-Phenotype (%): 10%
  Population Mitochondria Different-Phenotype (%): 12%
  Population Mitotic Cells (%): 25%
  Population Pyknosed Nuclei (%): 6%
  Population Tubulin-Different-Phenotype (%): 9%
  Total Cell Count: 56
[3]
  Population Apoptotic (%): 52%
  Population Fragmented Nuclei (%): 15%
  Population Healthy Nuclei (%): 62%
  Population Hoechst High Intensity Objects (%): 5%
  Population Membrane Permeable-Phenotype (%): 15%
  Population Mitochondria Different-Phenotype (%): 90%
  Population Mitotic Cells (%): 48%
  Population Normal (%): 94%
  Population Pyknosed Nuclei (%): 21%
  Population Tubulin-Different-Phenotype (%): 97%
  Total Cell Count: 167
[4]
  Population Apoptotic (%): 33%
  Population Fragmented Nuclei (%): 2%
  Population Healthy Nuclei (%): 75%
  Population Hoechst High Intensity Objects (%): 1%
  Population Mitotic Cells (%): 66%
  Population Normal (%): 98%
  Population Pyknosed Nuclei (%): 22%
  Population Tubulin-Different-Phenotype (%): 95%
  Total Cell Count: 67
[5]
  Population Apoptotic (%): 48%
  Population Healthy Nuclei (%): 77%
  Population Hoechst High Intensity Objects (%): 5%
  Population Membrane Permeable-Phenotype (%): 8%
  Population Mitochondria Different-Phenotype (%): 16%
  Population Mitotic Cells (%): 52%
  Population Normal (%): 94%
  Population Pyknosed Nuclei (%): 14%
  Population Tubulin-Different-Phenotype (%): 11%
  Total Cell Count: 180
[6]
  Population Apoptotic (%): 100%
  Population Fragmented Nuclei (%): 8%
  Population Healthy Nuclei (%): 86%
  Population Hoechst High Intensity Objects (%): 7%
  Population Membrane Permeable-Phenotype (%): 9%
  Population Mitochondria Different-Phenotype (%): 10%
  Population Mitotic Cells (%): 0%
  Population Normal (%): 92%
  Population Pyknosed Nuclei (%): 5%
  Population Tubulin-Different-Phenotype (%): 4%
  Total Cell Count: 64
[7]
  Population Apoptotic (%): 62%
  Population Fragmented Nuclei (%): 14%
  Population Healthy Nuclei (%): 59%
  Population Hoechst High Intensity Objects (%): 6%
  Population Membrane Permeable-Phenotype (%): 5%
  Population Mitochondria Different-Phenotype (%): 96%
  Population Mitotic Cells (%): 37%
  Population Normal (%): 93%
  Population Pyknosed Nuclei (%): 25%
  Population Tubulin-Different-Phenotype (%): 85%
  Total Cell Count: 186
[8]
  Population Apoptotic (%): 59%
  Population Fragmented Nuclei (%): 6%
  Population Healthy Nuclei (%): 66%
  Population Hoechst High Intensity Objects (%): 2%
  Population Membrane Permeable-Phenotype (%): 22%
  Population Mitochondria Different-Phenotype (%): 98%
  Population Mitotic Cells (%): 40%
  Population Normal (%): 97%
  Population Pyknosed Nuclei (%): 27%
  Population Tubulin-Different-Phenotype (%): 88%
  Total Cell Count: 80
[9]
  Population Apoptotic (%): 40%
  Population Fragmented Nuclei (%): 4%
  Population Healthy Nuclei (%): 86%
  Population Hoechst High Intensity Objects (%): 4%
  Population Membrane Permeable-Phenotype (%): 5%
  Population Mitochondria Different-Phenotype (%): 13%
  Population Mitotic Cells (%): 59%
  Population Normal (%): 95%
  Population Pyknosed Nuclei (%): 8%
  Population Tubulin-Different-Phenotype (%): 11%
  Total Cell Count: 182
[10]
  Population Apoptotic (%): 28%
  Population Fragmented Nuclei (%): 8%
  Population Healthy Nuclei (%): 80%
  Population Hoechst High Intensity Objects (%): 2%
  Population Membrane Permeable-Phenotype (%): 4%
  Population Mitochondria Different-Phenotype (%): 9%
  Population Mitotic Cells (%): 71%
  Population Normal (%): 97%
  Population Pyknosed Nuclei (%): 11%
  Population Tubulin-Different-Phenotype (%): 7%
  Total Cell Count: 63
[11]
  Population Apoptotic (%): 66%
  Population Fragmented Nuclei (%): 12%
  Population Healthy Nuclei (%): 60%
  Population Membrane Permeable-Phenotype (%): 9%
  Population Mitochondria Different-Phenotype (%): 70%
  Population Mitotic Cells (%): 33%
  Population Pyknosed Nuclei (%): 27%
  Population Tubulin-Different-Phenotype (%): 72%
  Total Cell Count: 263
[12]
  Population Apoptotic (%): 57%
  Population Fragmented Nuclei (%): 7%
  Population Healthy Nuclei (%): 63%
  Population Hoechst High Intensity Objects (%): 7%
  Population Membrane Permeable-Phenotype (%): 16%
  Population Mitochondria Different-Phenotype (%): 75%
  Population Mitotic Cells (%): 42%
  Population Normal (%): 92%
  Population Pyknosed Nuclei (%): 29%
  Population Tubulin-Different-Phenotype (%): 78%
  Total Cell Count: 130

## COc1ccc(-c2ccc3c(N4CCOCC4)nc(N4C[C@@H](C)O[C@@H](C)C4)nc3n2)cc1CO [Ku-0063794]
[1]
  Population Apoptotic (%): 36%
  Population Fragmented Nuclei (%): 7%
  Population Healthy Nuclei (%): 87%
  Population Hoechst High Intensity Objects (%): 0%
  Population Membrane Permeable-Phenotype (%): 8%
  Population Mitochondria Different-Phenotype (%): 19%
  Population Mitotic Cells (%): 63%
  Population Normal (%): 99%
  Population Pyknosed Nuclei (%): 5%
  Population Tubulin-Different-Phenotype (%): 22%
  Total Cell Count: 158
[2]
  Population Apoptotic (%): 62%
  Population Fragmented Nuclei (%): 11%
  Population Healthy Nuclei (%): 83%
  Population Hoechst High Intensity Objects (%): 7%
  Population Membrane Permeable-Phenotype (%): 4%
  Population Mitochondria Different-Phenotype (%): 20%
  Population Mitotic Cells (%): 37%
  Population Normal (%): 92%
  Population Tubulin-Different-Phenotype (%): 30%
  Total Cell Count: 91
[3]
  Population Apoptotic (%): 69%
  Population Fragmented Nuclei (%): 34%
  Population Healthy Nuclei (%): 61%
  Population Hoechst High Intensity Objects (%): 31%
  Population Membrane Permeable-Phenotype (%): 20%
  Population Mitochondria Different-Phenotype (%): 6%
  Population Mitotic Cells (%): 30%
  Population Normal (%): 68%
  Population Pyknosed Nuclei (%): 4%
  Population Tubulin-Different-Phenotype (%): 11%
  Total Cell Count: 221
[4]
  Population Apoptotic (%): 33%
  Population Fragmented Nuclei (%): 37%
  Population Healthy Nuclei (%): 57%
  Population Hoechst High Intensity Objects (%): 37%
  Population Membrane Permeable-Phenotype (%): 8%
  Population Mitochondria Different-Phenotype (%): 11%
  Population Mitotic Cells (%): 66%
  Population Normal (%): 62%
  Total Cell Count: 164
[5]
  Population Apoptotic (%): 46%
  Population Fragmented Nuclei (%): 7%
  Population Healthy Nuclei (%): 88%
  Population Hoechst High Intensity Objects (%): 0%
  Population Membrane Permeable-Phenotype (%): 6%
  Population Mitochondria Different-Phenotype (%): 19%
  Population Mitotic Cells (%): 53%
  Population Normal (%): 99%
  Population Pyknosed Nuclei (%): 4%
  Population Tubulin-Different-Phenotype (%): 22%
  Total Cell Count: 173
[6]
  Population Apoptotic (%): 16%
  Population Fragmented Nuclei (%): 10%
  Population Healthy Nuclei (%): 86%
  Population Hoechst High Intensity Objects (%): 7%
  Population Membrane Permeable-Phenotype (%): 7%
  Population Mitochondria Different-Phenotype (%): 34%
  Population Mitotic Cells (%): 83%
  Population Normal (%): 92%
  Population Pyknosed Nuclei (%): 3%
  Population Tubulin-Different-Phenotype (%): 31%
  Total Cell Count: 93
[7]
  Population Apoptotic (%): 60%
  Population Fragmented Nuclei (%): 31%
  Population Healthy Nuclei (%): 63%
  Population Hoechst High Intensity Objects (%): 35%
  Population Membrane Permeable-Phenotype (%): 15%
  Population Mitochondria Different-Phenotype (%): 4%
  Population Mitotic Cells (%): 40%
  Population Normal (%): 64%
  Population Pyknosed Nuclei (%): 4%
  Population Tubulin-Different-Phenotype (%): 9%
  Total Cell Count: 298
[8]
  Population Apoptotic (%): 31%
  Population Fragmented Nuclei (%): 39%
  Population Healthy Nuclei (%): 53%
  Population Hoechst High Intensity Objects (%): 38%
  Population Membrane Permeable-Phenotype (%): 7%
  Population Mitochondria Different-Phenotype (%): 9%
  Population Mitotic Cells (%): 68%
  Population Normal (%): 61%
  Population Pyknosed Nuclei (%): 6%
  Population Tubulin-Different-Phenotype (%): 7%
  Total Cell Count: 197
